The values that follow come from ChEMBL document CHEMBL4396895, “Identification and Optimization of Novel Cathepsin C Inhibitors Derived from EGFR Inhibitors” (J Med Chem, 2019).

As a reminder, the half-life is how long it takes for the measured level to halve. Higher therefore signals slow loss. In general, AUC(0-inf) refers to total exposure, with the tail of the curve extrapolated. What is called IC50 is the midpoint of a concentration-inhibition curve. A word on the Tmax: it is the time from dosing to the highest level. By Cmax is commonly meant the highest concentration seen after dosing. The inhibition in vivo is the share of the control response that was lost under treatment. A higher inhibition in vivo goes with a strong effect. Broadly, the bioavailability is the share of a dose that reaches the circulation, judged against a reference dose that is usually intravenous. A lower bioavailability goes with poor availability.

Active and inactive are the calls of the source. No cut-off for these calls is given here.

The nature of data set [1]: Half life in C57BL/6 mouse at 2 mg/kg, iv by LC-MS/MS analysis. As to conditions: in vivo. It counts as ADME, organism-based. In a few lines:
(§1)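 Male C57BL/6 mice (n = 3) were dosed with a single IV dose of 2 mg/kg or an IP or PO dose of 10 mg/kg. Vehicle: 0.5% Methocel and 0.1% Tween-80 in citrate buffer, pH 3. Blood was drawn by eye puncture at several time points and analysed by LC-MS/MS. Parameters came from noncompartmental analysis of individual animals and are reported as means.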

The nature of data set [2]: AUC infinity in C57BL/6 mouse at 10 mg/kg, po by LC-MS/MS analysis. It counts as ADME, organism-based. Also noted: dose 10 mg/kg, time infinity, route oral. To be noted: in vivo. In a few lines:
as §1

The target of the next data set is Cytochrome P450 2C9 (Homo sapiens, UniProt P11712). The data set is described as follows: Inhibition of CYP2C9 (unknown origin). In kind it is ADME. The method in brief: (§2)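 Tested against recombinant human cytochrome P450 isoforms 1A2, 2D6, 3A4, 2C9 and 2C19.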
Data set [3] is described as follows: Tmax in C57BL/6 mouse at 10 mg/kg, ip by LC-MS/MS analysis. It counts as ADME, organism-based. As to conditions: in vivo. The method in brief: as §1
Data set [4] in a line: Cmax in C57BL/6 mouse at 10 mg/kg, po by LC-MS/MS analysis. In kind it is ADME, organism-based. Also noted: dose 10 mg/kg, route oral. As to conditions: in vivo. In a few lines: as §1
For data set [5], the target named is T1, Dipeptidyl peptidase 1 (Homo sapiens, UniProt P53634). The data set is described as follows: Inhibition of cathepsin C in human THP1 cells using H-Gly-Phe-AFC as substrate preincubated for 4 hrs followed by substrate addition and measured after 60 mins. In kind it is cell-based. In a few lines:
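THP1 or U937 cells, grown in RPMI 1640 with 10% FBS, were seeded at 1.0 × 10^6/mL. They were preincubated with threefold serial dilutions of compound for 4 h at 37 °C. H-Gly-Phe-AFC was then added from a 100 μM solution and fluorescence was read after 60 min at 37 °C. Values are means of at least two experiments.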

Data set [6] deals with Mus musculus. As to the kind of experiment: Protection against C57BL/6 mouse model of caerulein-induced acute pancreatitis assessed as reduction in CatC activity at 20 mg/kg, po pretreated twice daily for 6 days followed by caerulein-challenge at 1 hr interval for 8 hrs and measured 1 hr post-last caerulein-challenge.
Data set [7] concerns Mus musculus. The data set is described as follows: In vivo inhibition of CatC in C57BL/6 mouse blood at 20 mg/kg, po single dose using Gly-Phe-AFC as substrate measured 8 hrs post dose for up to 90 mins by fluorescence assay relative to control. To be noted: C57BL/6, Blood.
Another data set concerns the target Cytochrome P450 3A4 (Homo sapiens, UniProt P08684). The data set is described as follows: Inhibition of CYP3A4 (unknown origin). In kind it is ADME. In a few lines: as §2
Data set [8] has as its system Mus musculus. As to the kind of experiment: Protection against C57BL/6 mouse model of caerulein-induced acute pancreatitis at 20 mg/kg, po pretreated twice daily for 6 days followed by caerulein-challenge at 1 hr interval for 8 hrs and measured 1 hr post-last caerulein-challenge by H and E staining-based histological analysis.
The target in a further data set is Cathepsin S (Homo sapiens, UniProt P25774). The data set is described as follows: Inhibition of recombinant human C-terminal polyhistidine-tagged cathepsin S (Met1 to Ile331 residues) expressed in HEK293 cells using MCA-Arg-Pro-Lys-Pro-Val-Glu-NVAL-Trp-Arg-Lys(DNP)-NH2 as substrate preincubated for 30 mins followed by substrate addition and measured after 30 mins. The method in brief:
(§3)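 Recombinant human cathepsin was preincubated with compound for 30 min at RT, then reacted with substrate for 30 min. CatB and CatL were read with Z-Leu-Arg-AMC (Ex 380/Em 460 nm). CatS was read with MCA-Arg-Pro-Lys-Pro-Val-Glu-Nva-Trp-Arg-Lys(DNP)-NH2 (Ex 320/Em 405 nm). E-64 served as inhibitor control.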

Data set [9] deals with Mus musculus. As to the kind of experiment: In vivo inhibition of CatC in po dosed C57BL/6 mouse blood assessed as reduction in proteinase 3 activation administered twice daily for 6 days using aminobenzoyl-Val-Ala-Asp-Cys-Ala-Asp-Gln-ethylenediamine 2,4-dinitrophenyl as substrate measured up to 90 mins by fluorescence assay. In kind it is functional, organism-based. In a few lines: (§4)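 C57BL/6 mice (20−25 g; n = 10 per group) received oral doses twice daily at 6.7, 20 or 60 mg/kg for 6 days. The vehicle group got 0.5% Methocel and 0.1% Tween-80 in 100 mM citrate buffer, pH 3. Blood was drawn by eye puncture 14 h after the last dose. Bone marrow was flushed from femurs and tibias with ice-cold RPMI 1640. Cells were lysed in 50 mM Tris pH 7.4, 750 mM NaCl, 1% Triton X-100, sonicated on ice and stored at −80 °C. Lysates were diluted by protein content, with blood diluted 5-fold more than marrow. Kinetics were followed for up to 90 min. Results are % of the vehicle mean.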

Data set [10] deals with Mus musculus. As to the kind of experiment: In vivo inhibition of CatC in po dosed C57BL/6 mouse bone marrow administered twice daily for 6 days using Gly-Phe-AFC as substrate measured up to 90 mins by fluorescence assay. It counts as functional, organism-based. In a few lines:
as §4

The next data set concerns the target Cathepsin B (Homo sapiens, UniProt P07858). The data set is described as follows: Inhibition of recombinant human C-terminal polyhistidine-tagged cathepsin B (Arg18 to Ile339 residues) expressed in HEK293 cells using Z-Leu-Arg-AMC as substrate preincubated for 30 mins followed by substrate addition and measured after 30 mins. In a few lines:
as §3

For another data set, the target named is Cytochrome P450 2C19 (Homo sapiens, UniProt P33261). As to the kind of experiment: Inhibition of CYP2C19 (unknown origin). In kind it is ADME. The method in brief:
as §2

Data set [11] is described as follows: Half life in C57BL/6 mouse at 10 mg/kg, po by LC-MS/MS analysis. It counts as ADME, organism-based. To be noted: in vivo. In a few lines: as §1
For data set [12], the target named is T1, Dipeptidyl peptidase 1. The data set is described as follows: Inhibition of CatL-activated recombinant human C-terminal His10-tagged cathepsin C (25 to 463 residues) expressed in mouse myeloma cells using Gly-Phe-AFC as substrate preincubated for 3 hrs followed by substrate addition and measured after 60 mins. It counts as cell-free. In a few lines: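 Activated rhCatC was diluted to 4.4 nM in 25 mM MES, 50 mM NaCl, 5 mM DTT, 0.01% Triton X-100, pH 6.0. It was preincubated with compound (added in 10% DMSO) for 3 h at RT. Gly-Phe-AFC was then added to 100 μM final and read as fluorescence after 60 min. IC50 came from a sigmoidal nonlinear fit; values are means of at least two experiments.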

Data set [13] is described as follows: Intrinsic clearance in mouse liver microsomes assessed per mg protein measured after 60 mins in presence of NADPH by LC-MS/MS analysis. In kind it is ADME, Microsome. To be noted: read-out: CLH.
Data set [14] is described as follows: AUC infinity in C57BL/6 mouse at 2 mg/kg, iv by LC-MS/MS analysis. In kind it is ADME, organism-based. Also noted: dose 2 mg/kg, time infinity, route intravenous. As to conditions: in vivo. In a few lines: as §1
A further data set addresses Procathepsin L (Homo sapiens, UniProt P07711). The data set is described as follows: Inhibition of recombinant human C-terminal His6-tagged cathepsin L (Glu113 to Val333 and Ala114 to Val333 residues) expressed in mouse myeloma cells using Z-Leu-Arg-AMC as substrate preincubated for 30 mins followed by substrate addition and measured after 30 mins. In a few lines: as §3

Data set [15] is described as follows: Oral bioavailability in C57BL/6 mouse at 10 mg/kg by LC-MS/MS analysis. As to conditions: in vivo. It counts as ADME, organism-based. In a few lines: as §1

`C=CC(=O)Nc1cc(Oc2nc(Nc3ccc(N4CCN(C)CC4)cc3OC)ccc2N2CCCCC2)ccc1C`: the half-life in [1] is 1.62 h; in data set [11], 3.06 h. Further, the AUC(0-inf) came out at 1360 ng·h/mL in data set [2] and 1220 ng·h/mL in data set [14]. The IC50 against Cytochrome P450 2C9 is over 10 µM; at Dipeptidyl peptidase 1 [5] it was 0.0019 µM; against Cytochrome P450 3A4 it was over 10 µM; on Cathepsin S, over 10 µM; on Cathepsin B, 3 to 10 µM; against Cytochrome P450 2C19 it was over 10 µM. For the same compound, the IC50 on Dipeptidyl peptidase 1 [12] fell in the range of 0.017 to 0.0173 µM; on Procathepsin L it was 3 to 10 µM. The Tmax in data set [3] was 0 h. Besides, the Cmax in data set [4] was found to be 184 ng/mL. Moreover, the inhibition entry at Dipeptidyl peptidase 1 [5], with Mus musculus [9] and with Mus musculus [10] was “Dose-dependent effect” each time. Moreover, the outcome in the data set with Mus musculus [6] and in the data set on Mus musculus [8] was Active. This compound showed an inhibition in vivo at 20 mg/kg with Mus musculus [7] of 80%. Moreover, in data set [13], the microsomal CLint amounted to 10.8 µL/min/mg. The bioavailability in data set [15] is 22.3%.
